Compounds with a hit are over-represented: about 2% of the library has one in this group of screens.
B2AR ag = agonists of human beta-2 adrenergic receptor inducing internalization; response, % (concentration not given with the values); 340,000 compounds, 0.43% hits; P07550; Am2.2-beta2AR cells, FAP receptor internalization, flow cytometry; AID 504454;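 active = response above a set limit, near 3 SD of response in nonfluorescent compounds, cut at about 42% in these data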
Hep lipid drop = hepatic lipid droplet formation modulation | AML12 mouse hepatocytes, oleate lipid droplets, BODIPY imaging | AID 1656 | inhibition, % at 6.5 µM | 240,000 compounds, 0.4% hits;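 active = lipid droplet intensity inhibited by at least 50%, with more than 500 cells counted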
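Material – AML12 mouse liver cells · Also added – oleate loading, 100 µM · Compound dosing – 6.5 µM single-point dosing · Times – overnight treatment with compound plus oleate · Measured by – fluorescence imaging, 20x objective, two fields per well · Read-out – percent inhibition of filter-corrected integrated lipid droplet intensity per well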
NTR1 agonist = agonists of human neurotensin receptor NTR1; P30989; NTR1-U2OS beta-arrestin-GFP spot imaging, agonist mode; activation, % at 20 µM; 330,000 compounds, 0.17% hits; AID 493036;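 active = activation at or above 40% of the spot to cytoplasm intensity ratio, with at least 20 cells analyzed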;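 note: 0% = DMSO without peptide and 100% = 100 nM NTR1 peptide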
Arrestin-AP2 inh = inhibitors of human beta-arrestin and AP2 interaction | FITC-arrestin peptide / GST-AP2 beads, flow cytometry; AP2 beta2 appendage carries R879A mutation | inhibition, % at 10 µM | 340,000 compounds, 0.31% hits;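 active = inhibition above a set limit, near 3 SD of compounds lacking own fluorescence, cut at about 54% in these data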;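 note: plate controls were DMSO wells for no effect and 5 µM unlabelled arrestin peptide for full effect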
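system = GST-tagged AP2 beta2-adaptin appendage (R879A) on 4 µm glutathione beads | reagent = FITC-labelled arrestin peptide probe, 50 nM final | schedule = compound with beads 12 min RT, then probe 1 h RT | signal = HyperCyt-sampled flow cytometry, FL1 channel, ex 488/em 535 nm | read-out = percent response from loss of bead-bound FITC fluorescence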
GRK2 aptamer HTS = human GRK2 inhibition via aptamer displacement; P25098; bead flow cytometry, FAM-aptamer displacement from GRK2; inhibition of aptamer binding, % at 10 µM; 330,000 compounds, 0.59% hits; AID 488847;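 active = inhibition of aptamer binding above 40%, roughly 3 SD of noise, on plates passing a quality check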;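 note: median bead fluorescence of bound FAM aptamer so fluorescent compounds give negative values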
Target sequence (P25098 whole entry, looked up): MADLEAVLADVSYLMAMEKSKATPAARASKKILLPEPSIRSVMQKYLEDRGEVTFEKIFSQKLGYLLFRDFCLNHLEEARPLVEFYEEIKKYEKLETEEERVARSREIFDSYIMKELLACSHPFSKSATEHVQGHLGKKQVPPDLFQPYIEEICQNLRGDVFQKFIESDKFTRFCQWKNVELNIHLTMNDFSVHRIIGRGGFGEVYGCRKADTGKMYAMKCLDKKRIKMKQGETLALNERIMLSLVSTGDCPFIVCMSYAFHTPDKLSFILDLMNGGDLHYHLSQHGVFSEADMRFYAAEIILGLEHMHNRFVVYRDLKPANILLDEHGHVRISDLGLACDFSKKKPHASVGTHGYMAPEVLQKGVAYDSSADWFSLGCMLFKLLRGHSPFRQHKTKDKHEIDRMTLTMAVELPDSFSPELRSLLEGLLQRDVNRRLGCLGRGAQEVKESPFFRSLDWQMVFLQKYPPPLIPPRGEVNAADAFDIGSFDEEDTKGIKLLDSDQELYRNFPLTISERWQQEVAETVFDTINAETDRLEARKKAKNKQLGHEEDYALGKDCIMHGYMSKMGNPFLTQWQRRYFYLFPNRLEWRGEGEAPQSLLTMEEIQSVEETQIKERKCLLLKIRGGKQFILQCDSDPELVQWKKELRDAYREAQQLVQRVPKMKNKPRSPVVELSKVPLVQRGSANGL
H9c2 TAG inh = reduces triacylglycerol accumulation in H9c2 cells. Nile Red lipid (TAG) fluorescence; cells loaded with 200 µM oleic acid. inhibition, % at 12.5 µM. 230,000 compounds, 0.66% hits. AID 651582;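 active = pattern-corrected inhibition of lipid staining of at least 50% with the nuclear-stain viability signal not falling by more than 50%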;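 note: 0% = DMSO wells and 100% = triacsin C control wells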
Hep lipid conf = confirmation of inhibitors of hepatic lipid droplet formation. inhibition, % at 5.2 µM. AML12 mouse hepatocytes, BODIPY lipid droplet imaging; droplets induced with 100 µM oleic acid. shares compounds with Hep lipid drop. AID 463183. 870 compounds, 65% hits;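 active = inhibition of lipid droplet metric at least 50%, with more than 300 cells in each of four replicates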;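 note: plate controls were DMSO with oleic acid for no effect and 5 µM Triacsin-C for full effect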
AML12 tox img = toxic to AML12 mouse hepatocytes in counter-screen | z-score at 5 µM | shares compounds with Hep lipid drop | 870 compounds, 3% hits | DAPI nuclear morphology cytotoxicity imaging; active compounds read high; cells fed 100 µM oleate overnight; in the data active = z-score above about 6.3;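 note: compound exposure lasted overnight at 37 °C before fixation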
AML12 tox conf = confirmation of cytotoxicity in AML12 mouse hepatocytes. shares compounds with Hep lipid drop. AML12 mouse hepatocyte viability, ATP luminescence; cells loaded with 100 µM oleic acid. cytotoxicity, % at 50 µM. 530 tested, under 10 active. AID 463219;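 active = cytotoxicity above 50% in each of four replicates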;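 note: compound exposure lasted overnight at 37 °C before the ATP read; 0% = DMSO-treated cells and 100% = wells with no cells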
The depositor's hits bear a star; x = not tested or not shown.

SMILES | B2AR ag | Hep lipid drop | NTR1 agonist | Arrestin-AP2 inh | GRK2 aptamer HTS | H9c2 TAG inh | Hep lipid conf | AML12 tox img | AML12 tox conf
CCCCc1ccc(N=N/C(C(=O)Nc2ccccc2OC)=C(/C)O)cc1 | -1 | -2 | 1 | -6 | 0 | x | x | x | x
O=C(CC1C(=O)NCCN1Cc1ccccn1)NCCc1ccccc1F (configuration not stated) | 3 | -1 | -1 | 3 | 5 | 3 | x | x | x
CCCCc1ccc(NC(=O)CSc2nc3ncccc3[nH]2)cc1 | -4 | 52* | 2 | 2 | 1 | x | 92* | -0.43 | 30
COc1ccc(NS(=O)(=O)c2cn(C)nc2C)cc1 | -11 | 6 | 0 | 27 | 0 | -23 | x | x | x
COc1cccc(N2CCN(CC(=O)Nc3nnc(-c4ccccc4)s3)CC2)c1 | -1 | 59* | 4 | 15 | 3 | 46 | 95* | 0.5 | 15
CCOc1ccc(CCNC(=O)C2CC=CCC2C(=O)OC(C)C)cc1OCC (configuration not stated) | -1 | 114* | 0 | -15 | 0 | x | 106* | 0.38 | 13
Cn1c(=O)c(=O)n(C)c2cc(N3CCCC3)c(NS(=O)(=O)c3ccc(Cl)cc3)cc21 | 3 | 50* | 0 | 0 | 4 | x | 8 | -0.61 | x
COc1ccccc1Nc1nnc(SCC(=O)N2CCCC2=O)s1 | 1 | x | 0 | -9 | 1 | x | x | x | x
Cc1ccc(-n2nnnc2SCC(=O)Nc2ncc(Cc3ccccc3Cl)s2)cc1 | -7 | 79* | 0 | 0 | 2 | x | 104* | 0.26 | 10
C/C(N)=C(/C#N)C(=O)CSc1nnc(Nc2cccc(C)c2)s1 | 1 | 78* | 6 | 23 | 6 | 21 | 99* | -0.7 | 16
CCOc1ccc(CCNC(=O)COC(=O)/C=C/c2ccc(OC)c(OC)c2)cc1OCC | -4 | 94* | 0 | 6 | 3 | 42 | 109* | -0.73 | 7
CCN1C(=O)Cc2cc(S(=O)(=O)NCCc3ccccc3)ccc21 | -6 | 0 | -2 | 4 | 2 | x | x | x | x
CCOc1ccc(CCNC(=O)c2cc(C)nc3ccccc23)cc1OCC | -1 | 62* | 1 | -8 | 9 | 31 | 71* | 0.041 | 17
CC(C)c1cc(C(=O)N2CCCC(CCC(=O)NCc3ccccc3F)C2)n(C)n1 (configuration not stated) | 4 | 51* | 1 | -2 | 0 | -14 | -14 | 0.48 | x
CC(C)Cn1c(N)c(C(=O)COC(=O)c2cc(C3CC3)nc3ccccc23)c(=O)n(C)c1=O | x | 74* | 21 | x | 0 | x | 85* | 0.016 | x
Cc1ccc(C(=O)Nc2cccc3cccnc23)cc1C | 1 | 1 | 4 | 9 | 0 | x | x | x | x
COc1cccc(CN2CCN(S(=O)(=O)c3ccc(Cl)s3)CC2)c1 | 1 | -20 | 1 | 1 | 4 | 7 | x | x | x
CCOC(=O)C1CCN(S(=O)(=O)c2ccc3c(c2)NC(=O)C(C)C(=O)N3)CC1 (configuration not stated) | 2 | 63* | 4 | -4 | 1 | 39 | 87* | -0.68 | 8
O=C1/C(=C/c2ccc([N+](=O)[O-])cc2)CCC1C1CCCC1 (configuration not stated) | 11 | 54* | 1 | 4 | 0 | x | 15 | -0.71 | x
O=C1c2ccccc2C2=Nc3ccccc3SC(c3cccc(F)c3)C12 (configuration not stated) | 2 | 66* | 18 | -10 | 5 | x | 65 | 8.8* | x
O=C(COC(=O)COc1ccc(Cl)cc1Cl)Nc1cccnc1Cl | -8 | 50* | 4 | 14 | 6 | x | 12 | -1 | x
CC(=O)c1ccc(S(=O)(=O)N2CCN(CCOc3ccccc3)CC2)cc1 | -11 | x | -1 | -8 | 2 | -17 | x | x | x
COc1ccc2c(c1)O[C@@H](c1cccc(C(F)(F)F)c1)[C@H](OC(=O)NCCc1ccc(OC)c(OC)c1)C2=O | x | 64* | 4 | x | 1 | x | 75* | -0.35 | x
COc1ccc(CNC(=O)N2CCN(S(=O)(=O)c3ccc(C)cc3C)CC2)cc1 | 0 | 82* | -1 | -13 | 2 | x | 79* | -0.25 | 9
Cc1nn(-c2ccc([N+](=O)[O-])cc2)c2c1C(c1cccc(Br)c1)N1C(=N2)C(=O)Nc2ccccc21 (configuration not stated) | -2 | 118* | 5 | 7 | 1 | x | 82* | 0.12 | -5
SMILES | B2AR ag | Hep lipid drop | NTR1 agonist | Arrestin-AP2 inh | GRK2 aptamer HTS | H9c2 TAG inh | Hep lipid conf | AML12 tox img | AML12 tox conf
CCOC(=O)N1CCN(C(=O)CSCC(=O)Nc2nc(-c3cccs3)cs2)CC1 | 0 | 79* | 0 | -2 | 2 | x | 97* | -0.24 | 19
CCOc1ccc(C(=O)OCC(=O)Nc2nc(OC)cc(OC)n2)cc1OCC | -2 | 64* | 4 | 0 | 0 | x | 102* | -0.56 | 15
Oc1[nH]c2ccccc2c1N=Nc1nc(Nc2ccccc2)nc(N2CCOCC2)n1 | 3 | 60* | 16 | -14 | 0 | 131 | 84 | 20* | x
CCOc1ccc(NS(=O)(=O)c2cc(C(=O)N3CC(C)OC(C)C3)ccc2C)cc1 (configuration not stated) | -6 | x | 0 | 23 | 1 | 7 | x | x | x
Cn1c(N2CCN(c3ccccn3)CC2)nc2c1c(=O)n(Cc1ccccc1Cl)c(=O)n2C | -9 | x | 1 | 2 | 0 | 17 | x | x | x
CCn1cc(CCCC(=O)NCc2cccc(OC)c2)c2ccccc21 | 2 | 80* | 0 | 3 | 0 | x | 88* | -0.14 | 7
CCOc1ccc(CCNC(=O)COC(=O)c2cc(OC)cc(OC)c2)cc1OCC | -7 | 61* | 3 | 7 | 2 | 11 | 94* | -0.87 | 7
Cc1c(Cl)cccc1N(CC(=O)NC(C)c1ccccc1)S(C)(=O)=O (configuration not stated) | -8 | 58* | 0 | 2 | 6 | -8 | 47 | -0.75 | x
CN1CCN(NC(=O)c2c(-c3ccccc3)sc3ccccc23)CC1 | 0 | x | -2 | -9 | 0 | 4 | x | x | x
CCOc1ccc(CCNC(=O)COC(=O)c2cccc(OC)c2O)cc1OCC | -1 | 39 | 0 | 47 | 3 | 2 | x | x | x
O=C(CCCC(=O)NN=Cc1ccccc1Cl)NN=Cc1ccccc1Cl | 0 | x | x | 23 | x | 0 | x | x | x
CN(C)c1ccc(C(C(=O)NCc2ccccc2)N(Cc2ccco2)C(=O)c2snc(C(N)=O)c2N)cc1 (configuration not stated) | 15 | 2 | x | 0 | 2 | x | x | x | x

Bioassay records from PubChem BioAssay.
